According to ChEMBL document CHEMBL1121478, “Potential prophylactic antitumor activity of retinylidene 1,3-diketones” (1980):
The source made the active and inactive calls. The rule behind the calls is not given here.

Tests used:
Cricetinae gen. sp. [1] = assay: Compound is evaluated for its intrinsic ability to control epithelial cell differentiation by retinoids in hamster tracheal organ culture at 10e-8 M; IA = inactive(9/12) 9 were inactive out of 12; format: functional, organism-based; settings: Trachea
Cricetinae gen. sp. [2] = assay: Compound is evaluated for its intrinsic ability to control epithelial cell differentiation by retinoids in hamster tracheal organ culture at 10e-9 M; IA = inactive(14/16) 14 were inactive out of 16; format: functional, organism-based; settings: Trachea
Cricetinae gen. sp. [3] = assay: Compound is evaluated for its intrinsic ability to control epithelial cell differentiation by retinoids in hamster tracheal organ culture at 10e-9 M; IA = inactive(12/16) 12 were inactive out of 16; format: functional, organism-based; settings: Trachea
Cricetinae gen. sp. [4] = assay: Compound is evaluated for its intrinsic ability to control epithelial cell differentiation by retinoids in hamster tracheal organ culture; format: functional, Trachea
Outline: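 Hamster trachea organ cultures (procedure from earlier reports). Retinoids tested at 10^-8, 10^-9 and 10^-10 M. Potency given as ED50.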

Cricetinae gen. sp. [5] = assay: Compound is evaluated for its intrinsic ability to control epithelial cell differentiation by retinoids in hamster tracheal organ culture at 10e -8M; IA = inactive(16/17) 16 cultures were inactive out of 17; format: functional, organism-based; settings: Trachea
Cricetinae gen. sp. [6] = assay: Compound is evaluated for its intrinsic ability to control epithelial cell differentiation by retinoids in hamster tracheal organ culture at 10e-9 M; IA = inactive(3/4) 3 were inactive out of 4; format: functional, organism-based; settings: Trachea
Cricetinae gen. sp. [7] = assay: Compound is evaluated for its intrinsic ability to control epithelial cell differentiation by retinoids in hamster tracheal organ culture at 10e -9M; IA = inactive(7 cultures were inactive out of 7); format: functional, organism-based; settings: Trachea
Cricetinae gen. sp. [8] = assay: Compound is evaluated for its intrinsic ability to control epithelial cell differentiation by retinoids in hamster tracheal organ culture at 10e-8 M; act = active(4 cultures were active out of 5); format: functional, organism-based; settings: Trachea
Cricetinae gen. sp. [9] = assay: Compound is evaluated for its intrinsic ability to control epithelial cell differentiation by retinoids in hamster tracheal organ culture at 10e -10M; IA = inactive(9/12) 9 were inactive out of 12; format: functional, organism-based; settings: Trachea
Cricetinae gen. sp. [10] = assay: Compound is evaluated for its intrinsic ability to control epithelial cell differentiation by retinoids in hamster tracheal organ culture at 10e -9M; IA =inactive(8/15) 8 were inactive out of 15; format: functional, organism-based; settings: Trachea
Cricetinae gen. sp. [11] = assay: Compound is evaluated for its intrinsic ability to control epithelial cell differentiation by retinoids in hamster tracheal organ culture at 10e -8M; IA = inactive( 6 cultures were inactive out of 7); format: functional, organism-based; settings: Trachea

Row | Compound | TOC ED50 (Cricetinae gen. sp. [4]) | further results
1 | CC1=C(/C=C/C(C)=C/C=C/C(C)=C/C=C2C(=O)c3ccccc3C2=O)C(C)(C)CCC1 |  | TOC ED50 (Cricetinae gen. sp. [1]): inactive
2 | 2-[3,7-Dimethyl-9-(2,6,6-trimethyl-cyclohex-1-enyl)-nona-2,4,6,8-tetraenylidene]-[3]ferrocenophane-1,3-dione |  | TOC ED50 (Cricetinae gen. sp. [2]): inactive
3 | CC1=C(/C=C/C(C)=C/C=C/C(C)=C/C=C2C(=O)CCCCCCCCCCCC2=O)C(C)(C)CCC1 |  | TOC ED50 (Cricetinae gen. sp. [3]): inactive
4 | CC1=C(/C=C/C(C)=C/C=C/C(C)=C/C=C2C(=O)CC(C)CC2=O)C(C)(C)CCC1 (configuration not stated) | 800 pM | 
5 | CC1=C(/C=C/C(C)=C/C=C/C(C)=C/C=C2C(=O)CC(C)(C)CC2=O)C(C)(C)CCC1 | 240 pM | 
6 | CC1=C(/C=C/C(C)=C/C=C/C(C)=C/C=C2C(=O)CCC2=O)C(C)(C)CCC1 |  | TOC ED50 (Cricetinae gen. sp. [5]): inactive
7 | CC1=C(/C=C/C(C)=C/C=C/C(C)=C/C=C2C(=O)C=CC2=O)C(C)(C)CCC1 |  | TOC ED50 (Cricetinae gen. sp. [6]): inactive
8 | CC1=C(/C=C/C(C)=C/C=C/C(C)=C/C=C2C(=O)CCCCC2=O)C(C)(C)CCC1 | 380 pM | 
9 | COc1ccc(C2CC(=O)C(=C/C=C(C)/C=C/C=C(C)/C=C/C3=C(C)CCCC3(C)C)C(=O)C2)cc1 (configuration not stated) | 180 pM | 
10 | CC1=C(/C=C/C(C)=C/C=C/C(C)=C/C=C2C(=O)CC(C(C)C)CC2=O)C(C)(C)CCC1 (configuration not stated) | 210 pM | 
11 | CC1=C(/C=C/C(C)=C/C=C/C(C)=C/C=C2C(=O)CCCC2=O)C(C)(C)CCC1 | 110 pM | 
12 | CC(=O)C(=C/C=C(C)/C=C/C=C(C)/C=C/C1=C(C)CCCC1(C)C)C(C)=O | 1800 pM | 
13 | CC1=C(/C=C/C(C)=C/C=C/C(C)=C/C=C2C(=O)CC(c3ccccc3)CC2=O)C(C)(C)CCC1 (configuration not stated) | 100 pM | 
14 | CC1=C(/C=C/C(C)=C/C=C/C(C)=C/C=C2C(=O)CCCCCC2=O)C(C)(C)CCC1 | 220 pM | 
15 | CCC(=O)C(=C/C=C(C)/C=C/C=C(C)/C=C/C1=C(C)CCCC1(C)C)C(=O)CC |  | TOC ED50 (Cricetinae gen. sp. [7]): inactive; TOC ED50 (Cricetinae gen. sp. [8]): Active
16 | CCC1CC(=O)C(=C/C=C(C)/C=C/C=C(C)/C=C/C2=C(C)CCCC2(C)C)C(=O)C1 (configuration not stated) | 360 pM | 
17 | CC1=C(/C=C/C(C)=C/C=C/C(C)=C/C=C2C(=O)C(C(C)(C)C)CC(C(C)(C)C)C2=O)C(C)(C)CCC1 (configuration not stated) |  | TOC ED50 (Cricetinae gen. sp. [9]): inactive; TOC ED50 (Cricetinae gen. sp. [10]): inactive
18 | CCCC(=O)C(=C/C=C(C)/C=C/C=C(C)/C=C/C1=C(C)CCCC1(C)C)C(=O)CCC |  | TOC ED50 (Cricetinae gen. sp. [11]): inactive
19 | CC1=C(/C=C/C(C)=C/C=C/C(C)=C/C=C2C(=O)CCCCCCC2=O)C(C)(C)CCC1 | 240 pM | 
20 | CC1=C(/C=C/C(C)=C/C=C/C(C)=C/C=C2C(=O)CC(c3ccc(C(F)(F)F)cc3)CC2=O)C(C)(C)CCC1 (configuration not stated) | 100 pM | 
